Sampled rows, rich in hits. Any-hit rate of the full collection: about 2%.
STEP inh = blocks human striatal-enriched tyrosine phosphatase; inhibition, % at 20 µM; 360,000 tested, 0.25% active; recombinant STEP, OMFP fluorogenic substrate, fluorescence;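 active = inhibition at 20 µM, scaled per plate between control wells, above about 37%, limit read from the data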;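 also: 0% = DMSO with enzyme and substrate and 100% = substrate only without enzyme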
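System: STEP phosphatase, cell-free reaction; Buffer or medium: Bis-Tris pH 6.0 buffer with DTT, detergent; Incubation: 20 min at room temperature, dark; Measured by: fluorescence, 480/540 nm.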
LMPTP block = blocks human LMPTP phosphatase | recombinant LMPTP-A, OMFP fluorogenic substrate, fluorescence intensity | inhibition, % at 20 µM | 360,000 tested, 0.22% active | AID 651560;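 active = compounds that cut the enzyme signal by at least half of the control window in the single-dose screen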;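 also: plate controls were DMSO wells with enzyme plus substrate for no effect and substrate without enzyme for full effect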
Target sequence (P24666 whole entry, looked up): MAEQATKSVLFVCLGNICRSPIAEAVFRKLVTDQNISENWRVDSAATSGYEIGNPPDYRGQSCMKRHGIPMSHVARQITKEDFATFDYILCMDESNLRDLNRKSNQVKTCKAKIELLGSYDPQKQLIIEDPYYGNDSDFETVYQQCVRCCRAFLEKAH
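Test system – LMPTP-A enzyme · Amount – LMPTP-A at 0.625 nM final in the reaction · Buffer or medium – Bis-Tris pH 6.0, DTT, detergent · Reagent – OMFP 400 µM · Doses – single 20 µM dose · Schedule – reaction 50 min, room temperature, dark · Detection – fluorescence intensity of OMFP turnover product · Evaluation – percent inhibition versus substrate-only and uninhibited controls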
SUMO1-SIM PPI = SUMO1-SIM interaction modulation. SUMO1 binding to a labelled peptide, TR-FRET, 1 h. inhibition, % at 20 µM. 360,000 tested, 0.33% active. AID 602429; in the data active = inhibition above about 37%
Target sequence (P63165 whole entry, looked up): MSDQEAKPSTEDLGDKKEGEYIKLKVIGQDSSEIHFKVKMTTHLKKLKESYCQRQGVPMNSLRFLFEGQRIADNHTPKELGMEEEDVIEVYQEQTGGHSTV
CSN inh = inhibitors of human CSN-mediated cullin deneddylation. Q92905. Purified CSN, SCF-Nedd8-OG deneddylation, fluorescence polarization. inhibition, % at 12.5 µM. 360,000 tested, 0.38% active;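 active = pattern-corrected inhibition above about 35%, with an unprinted fluorescence ratio check between 0.5 and 1.5, limit read from the data, passing the limit was not always enough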;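 also: 0% = enzyme with substrate and 100% = substrate without enzyme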
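Schedule: reaction 90 min, room temperature / Assay system: HEK293T-derived human Csn5 enzyme / Input: Csn5 at 0.24 nM final / Measure: inhibition of Csn5 cleavage, % / Control set: substrate-only high control, full reaction low control / Technique: fluorescence polarization of the substrate / Buffer or medium: Tris/NaCl/DTT buffer, pH 7.5 / Reagent: SCFSkp2-Nedd8OG substrate at 10 nM final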
DNMT1 inh = blocks human DNA methyltransferase DNMT1. P26358. 360,000 tested, 0.83% active. inhibition (reported as % activation of signal), % at 10 µM. DNMT1 molecular beacon, Hinp1I cleavage, fluorescence; in the data active = inhibition above about 50%
Scp1 inh = blocks human Scp-1 phosphatase activity; Q9GZU7; Recombinant Scp1, phosphopeptide, malachite green phosphate absorbance; inhibition, % at 20 µM; 340,000 tested, 0.88% active;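 active = inhibition above about 50% at 20 µM, limit read from the data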;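 also: plate controls were DMSO wells with enzyme for no effect and wells lacking enzyme for full effect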
Target sequence (Q9GZU7 76-261 limits assumed): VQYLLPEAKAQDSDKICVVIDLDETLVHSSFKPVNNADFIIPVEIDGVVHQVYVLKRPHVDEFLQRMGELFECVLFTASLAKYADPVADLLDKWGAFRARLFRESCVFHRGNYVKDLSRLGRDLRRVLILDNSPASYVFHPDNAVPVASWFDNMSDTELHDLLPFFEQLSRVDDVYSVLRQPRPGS
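Test system: SCP-1 phosphatase catalytic domain, residues 76-261 | Compound dosing: One concentration, 20 µM, with 1.0% DMSO | Schedule: 45 min room-temperature reaction, 5 min colour, 30 min stabiliser | Detection: Absorbance at 630 nm | Read-out basis: % inhibition of SCP-1 phosphate liberation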
Beacon interf DR = shows spectral interference in the DNMT1 beacon assay | shares compounds with DNMT1 inh | molecular beacon fluorescence, spectral interference counter-screen | IC50, µM | 200 tested, under 10 active; call rule not given here
DNMT1 inh conf = confirmation of human DNMT1 inhibitors. shares compounds with DNMT1 inh. DNMT1 molecular beacon HinP1I cleavage, fluorescence. inhibition, % at 10 µM. 2,300 tested, 8% active;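 active = average inhibition of at least 30% in the single-concentration confirmation test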
DNMT1 interf = shows spectral interference in the DNMT1 beacon assay; DNMT1 molecular beacon spectral interference counterscreen, fluorescence 485/520; 2,300 tested, 1% active; shares compounds with DNMT1 inh; activation (fluorescence interference), % at 10 µM; AID 602387;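 active = activation of at least 30% at 10 µM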;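 also: DNMT1 catalytic domain with a HinP1I cleavage step and a FAM/dabcyl DNA beacon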
* hit, by the source's call; x = no result given.

SMILES	STEP inh	LMPTP block	SUMO1-SIM PPI	CSN inh	DNMT1 inh	Scp1 inh	DNMT1 inh conf	DNMT1 interf	others
COc1cc(/C=N/NC(=O)c2c(C)nnn2-c2nonc2N)ccc1O	-2	-1	-12	-1	1	2	x	x
CN(C)c1ccc(N=C/C=C2/N(C)c3ccccc3C2(C)C)cc1	4	6	-43	18	-9	0	x	x
CCCCn1c(=NC(C)=O)c(C#N)cc2c(=O)n3cccc(C)c3nc21	9	9	-4	34	64*	11	0	2
COc1ccc(OCCCC(=O)Nc2ncn[nH]2)cc1	-1	-1	4	0	0	-5	x	x
NC1=NC[C@@H](Cc2ccc(O)cc2)N1CCC12CC3CC(CC(C3)C1)C2	0	0	2	0	58*	4	0	-1
CCOc1ccc(Cl)cc1-c1cc(C(=O)NC2CCCCC2)[nH]n1	0	2	10	5	74*	x	1	1
COc1cc(/C=C/c2nc3ccccc3c(=O)[nH]2)ccc1O	-1	-1	0	6	-1	x	x	x
CCCCCCc1cc2cc(-c3nnc(-c4cc(OC)c(OC)c(OC)c4)o3)c(=O)oc2cc1O	x	x	x	x	x	0	x	x
C=CCn1c(SCc2nc3sc4c(c3c(=O)[nH]2)CCCC4)nc2ccccc2c1=O	-2	0	0	19	55*	-10	0	-9
c1ccc2c(c1)c1c(c3ccccc32)CN2CCCC2C1 (stereo not drawn)	-4	13	-17	3	54*	22	29	0	Beacon interf DR=>99
COn1c(=O)c(-c2ccc(Cl)cc2)[n+]([O-])c2ccccc21	1	0	-31	8	68*	-16	0	1
O=C(Cc1cccs1)NCc1ccccc1	-4	-3	0	-5	-1	-4	x	x
CCOc1cc(NC(=O)c2ccco2)c(OCC)cc1NC(=O)COc1ccccc1C	-1	1	-2	4	65*	-5	0	-2
Cc1ccc(/C=C/C(=O)N2CCc3ccccc32)o1	4	2	-3	16	86*	52*	8	2
O=C1N/C(=C/c2cccn2-c2ccc(F)cc2)C(=O)N1Cc1ccccc1	2	0	-3	1	5	-2	x	x
COc1ccc(/C=C(/C#N)C(=O)Nc2ccccc2C)cc1C(=O)O	-1	-1	-6	-4	-3	-3	x	x
Cc1cc(OC(C)C(=O)NNC(=O)Nc2ccc(F)cc2F)cc(C)c1Cl (stereo not drawn)	-2	0	7	-1	-1	-8	x	x
COc1cc(OC)c(OC)cc1CNC(=O)c1cccc(S(=O)(=O)N2CCc3ccccc3C2)c1	1	2	-4	-6	-3	1	x	x
COc1ccc2[nH]cc(CCNC(=O)Cc3c(F)cccc3Cl)c2c1	2	1	4	7	72*	-8	3	8
O=C(c1ccccc1)c1ccc2nc(-c3ccco3)c(-c3ccco3)nc2c1	9	75*	52*	65	101*	66*	1	2
N#Cc1ccc(-c2ccccc2)nc1SCC(=O)c1cc2ccccc2oc1=O	2	2	-1	1	70*	-6	1	5
CC(C)Oc1ccc(C(=O)Nc2ccc(N3CCN(C(=O)c4ccco4)CC3)cc2)cc1	1	-1	8	4	-4	-10	x	x
CCCCCC[n+]1ccccc1/C=C/c1ccc(N(C)C)cc1	-14	11	-83	100	4	x	x	x
NC(=O)c1ncn([C@@H]2O[C@H](CNCc3cccn3-c3ccncc3)[C@@H](O)[C@H]2O)n1	-3	0	1	-1	3	21	x	x
Cc1cc(/C=C2\SC(=S)NC2=O)c(C)n1C1CC1	1	3	10	31	66*	-5	5	2
SMILES	STEP inh	LMPTP block	SUMO1-SIM PPI	CSN inh	DNMT1 inh	Scp1 inh	DNMT1 inh conf	DNMT1 interf	others
CCOc1cc(/C=C2\SC(=S)N(NS(=O)(=O)c3ccccc3)C2=O)ccc1O	1	0	-28	33	-5	-14	x	x
Cc1cc2nc3c(=O)n(C4CCCCC4)c(=O)[nH]c3nc2cc1N	-106	-5	-11	-73	58*	-9	64*	34*
Cc1ccc(-c2nc3ncccc3o2)cc1NC(=O)Cc1ccc(Cl)cc1	-4	-1	1	5	76*	-12	3	4
Cc1ccnc(NC(=O)CCC(=O)N(CC(=O)NCc2ccc(F)cc2)c2ccc(F)cc2)c1	-3	-1	-3	1	73*	-3	6	7
CCC1S/C(=N/S(=O)(=O)c2ccc(N)cc2)NC1=O (stereo not drawn)	1	-1	-1	0	66*	0	3	2
c1coc(-c2nc3ccccc3nc2-c2ccco2)c1	9	21	30	51	103*	44	1	4
O=C(NCc1cc(C(F)(F)F)ccc1Cl)c1cccc2c1C(=O)c1ccc(N3CCOCC3)cc1S2(=O)=O	-3	-2	14	23	62*	-6	8	2
Cc1sc(NC(=O)c2sc3nc4c(C)cccc4cc3c2N)c(C#N)c1C	3	3	6	22	88*	-4	9	-1
C=CCOc1ccc(C(c2c(C(=O)O)[nH]c3ccccc23)c2c(C(=O)O)[nH]c3ccccc23)cc1	-4	2	15	22	86*	-19	14	-1
Cc1ccc(NC(=O)CC2C(=O)N(Cc3ccccc3)C(=S)N2NC(=O)c2ccccc2)c(C)c1 (stereo not drawn)	0	2	0	-4	81*	3	6	10
Nc1cc2c(cc1[N+](=O)[O-])OCCO2	1	1	-31	2	0	-4	x	x
O=C(NC1CCCCNC1=O)c1ccco1 (stereo not drawn)	-1	3	3	2	10	-10	x	x
O=C(N/N=C/c1ccccc1)c1cc(=O)[nH]c2ccccc12	1	-1	-5	-10	61*	4	3	7
Cc1cc2cc(CNC(=S)Nc3ccc(OC(F)(F)F)cc3)ccc2n1C	-3	2	-71	5	57*	3	1	4
C/C(=N\NC(=O)c1cc2ccccc2cc1O)c1ccccn1	22	0	-7	2	-1	17	x	x
